# Assay outcomes (PubChem)
# A selection: hits, their analogues and other compounds. The true share with any hit is near 4.6%.
# CHO parental Ca – counter-screen for OX1R antagonists: effect in parental CHO cells. parental CHO-K1, ATP-induced calcium, Fluo-8 fluorescence. inhibition, % at 5.6 µM. actives 0.63% (n = 330,000). AID 463079;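 active = inhibition above that plate's mean sample inhibition plus 3 SD, cut at about 26% in these data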;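 note: 0% = ATP-challenged DMSO wells and 100% = DMSO wells without ATP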
#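 Assay system: untransfected parental CHO cell line. Also added: ATP agonist challenge. Dosing: one dose, 5.6 µM nominal. Measured by: Fluo-8 fluorescence. Read-out: % inhibition. Benchmarks: ATP wells versus no-ATP DMSO wells. Repeats: no replicates.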
# OX1R antag-1 – human HCRTR1 antagonism. actives 0.43% (n = 330,000). CHO/OX1R cells, Fluo-8 calcium fluorescence, orexin A. AID 434989. inhibition, % at 5 µM. O43613;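 active = inhibition above its plate's threshold, mean inhibition of all tested compounds on the plate plus 3 SD, cut at about 37% in these data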;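 note: 0% = orexin A challenge wells and 100% = SB-334867-A antagonist wells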
# Target sequence (O43613 whole entry, looked up): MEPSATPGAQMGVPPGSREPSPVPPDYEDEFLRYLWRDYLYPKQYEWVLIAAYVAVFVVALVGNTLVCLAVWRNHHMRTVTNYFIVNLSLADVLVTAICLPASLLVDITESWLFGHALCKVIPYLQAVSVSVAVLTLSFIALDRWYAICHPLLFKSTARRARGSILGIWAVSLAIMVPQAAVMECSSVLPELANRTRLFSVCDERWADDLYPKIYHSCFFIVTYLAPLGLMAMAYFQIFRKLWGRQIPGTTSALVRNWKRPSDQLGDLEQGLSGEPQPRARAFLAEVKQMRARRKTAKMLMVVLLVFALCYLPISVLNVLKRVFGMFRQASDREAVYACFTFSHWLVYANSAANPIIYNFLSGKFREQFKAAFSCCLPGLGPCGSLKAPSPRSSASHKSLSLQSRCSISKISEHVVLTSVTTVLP
# TAAR1 ag – human TAAR1 agonism. Q96RJ0. CHO RD-HGA16 TAAR1, Fluo-8 calcium fluorescence; vehicle wells 0%, saturating PEA agonist 100%. activation, % at 3 µM. actives 0.99% (n = 360,000);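 active = activation above the mean activation of all test compounds in the run plus 3 SD, cut at about 38% in these data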
#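 Signal – calcium-sensitive Fluo-8 signal, excitation 470-495, emission 515-575 nm · System – RD-HGA16 (CHO) cells co-expressing Gα16 and hTAAR1 · Incubation – 17-24 h seeding, 75 min 37 °C dye, 30 min RT · Compound dosing – 3 µM single concentration · Repeats – no replicates (n 1)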
# OX1R antag-2 – blocks the human orexin 1 receptor; inhibition, % at 6.6 µM; actives 1.8% (n = 330,000); AID 485270; OX1R-expressing cells, FRET antagonist read-out; in the data active = inhibition mostly above about 38%, no sharp cut-off; inactive = mostly below about 40%;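 note: 0% = agonist challenge alone and 100% = reference antagonist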
# GPR7 antag – antagonists of human GPR7 (neuropeptides B/W receptor 1) | P48145 | GPR7-expressing cells, fluorescence antagonist assay | inhibition, % at 4.4 µM | actives 1.1% (n = 290,000) | AID 1861; in the data active = inhibition above about 16%, passing the limit was not always enough;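 note: cells stimulated with the agonist NPW; 0% = agonist with vehicle and 100% = vehicle without agonist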
# TAAR1 antag – human TAAR1 antagonism; Q96RJ0; CHO RD-HGA16 TAAR1, Fluo-8 calcium fluorescence, antagonist; inhibition, % at 3 µM; actives 1.5% (n = 360,000); AID 624466;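 active = inhibition above a per-plate cutoff, the mean inhibition of test compounds on that plate plus 3 SD, cut at about 49% in these data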;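 note: 0% = DMSO plus EC80 beta-PEA response and 100% = DMSO alone without agonist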
#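 Assay system: RD-HGA16 CHO cells with stable hTAAR1 and Gα16 / Reagent: EC80 β-phenethylamine stimulus / Doses: 3 µM, single point / Timing: dye loading 75 min at 37 °C, then 30 min room temperature / Measured by: Fluo-8 intracellular calcium dye fluorescence, real-time kinetic reads / Controls: vehicle wells and EC80 agonist wells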
# Active calls of the source: *; . = no result shown.
SMILES,CHO parental Ca,OX1R antag-1,TAAR1 ag,OX1R antag-2,GPR7 antag,TAAR1 antag
O=C(NCCc1ccccc1)c1noc2c1CCc1ccccc1-2,-18.2,-24.3,31.1,29.2,-6.5,67.4*
Cc1sc2ncnc(NCC3COc4ccccc4O3)c2c1C (stereo unspecified),62.0*,28.7,1.1,45.2,14.9,12.0
COc1cccc(Nc2nc(C(N)Cc3ccccc3)cs2)n1 (stereo unspecified),.,.,51.5*,.,.,29.2
COc1ccc([N+](=O)[O-])cc1C(=O)C(=O)c1ccccc1,-9.7,-29.9,0.6,12.3,-0.2,-11.9
COc1ccccc1/C=C/C(=O)Nc1ccc2c(c1)CCC2,-4.4,-6.7,-1.0,25.5,5.9,29.9
COc1cccc(OC)c1C(=O)Nc1cccc2c1CCCC2,-2.7,-8.6,1.3,73.4*,5.5,-1.8
O=C(O)CCNc1cc(N2CCN(C(=O)c3ccco3)CC2)c2noc3c2c1C(=O)c1ccccc1-3,-1.9,-25.5,5.6,76.3*,-10.5,2.5
CCN(CC)c1ccc(NC(=O)c2ccc3c(c2)OCO3)c(C)c1,-10.1,-14.3,7.5,4.0,11.1,-4.3
COC(=O)c1[nH]c2c(c1C)C(=O)CC(c1ccccc1)C2 (stereo unspecified),-15.4,6.3,17.9,16.6,3.2,-10.2
Cc1ccc(CC(=O)NCCCn2ccnc2)cc1,10.1,-11.8,0.3,17.0,3.1,-16.4
CSc1ccc(S(=O)(=O)NCC(=O)OC2CCOC2=O)cc1[N+](=O)[O-] (stereo unspecified),2.8,-12.8,1.1,65.5*,.,-25.6
Cc1c(C=NCCOCc2ccccc2)cnn1C,-13.8,-66.7,41.7*,15.4,-0.9,24.5
N/C(=N\c1nc2ccccc2o1)NC(=O)c1ccccc1,-34.4,-28.0,16.1,11.1,3.6,-5.0
N/C(=N\c1nc2ccccc2o1)NC(=O)/C=C/c1ccccc1,-13.7,-15.9,1.9,40.2*,-10.8,-26.2
COc1ccc(-n2nc(C(=O)NCC(=O)NCc3ccc(F)cc3)c3ccccc3c2=O)cc1OC,-13.1,-38.7,10.3,20.7,-9.3,28.5
O=C(N/N=C/C(Cl)=C/c1ccc([N+](=O)[O-])cc1)C(=O)Nc1cccc(C(=O)O)c1,3.2,-16.5,1.6,65.8*,-5.0,-31.8
COc1cc(/C=N\NC(=O)c2ccc(Cn3nc([N+](=O)[O-])c(Cl)c3C)o2)ccc1O,-0.8,-0.9,11.7,16.7,15.9,49.5*
CCN(CC)c1ccc(NC(=O)Nc2ccccc2)cc1,-6.9,-9.0,25.4,8.0,1.4,49.9*
O=c1cc(N2CCc3ccccc3C2)[nH]c(=O)n1C1CCCCC1,-8.8,-21.0,2.7,15.0,2.4,-6.0
Cc1cccc(C(=O)n2c(=S)nc3cc(C)ccn32)c1,-11.8,-6.5,0.0,41.4*,-4.8,-12.6
C=CCN1C(=O)c2ccc(C(=O)OCC(=O)N(CC)C3CCS(=O)(=O)C3)cc2C1=O (stereo unspecified),-7.6,-5.1,14.2,41.7*,.,-20.8
CC(Sc1nc(-c2ccccc2)c(-c2ccccc2)[nH]1)C(=O)NCC1CCCO1 (stereo unspecified),.,.,1.8,.,.,-14.7
Cc1ccc(-n2c(=O)cc(N3CCC(C)CC3)[nH]c2=O)cc1,-16.0,-0.5,3.7,-1.7,-10.4,-12.1
COc1ccc(OC)c(/C=C/C(=O)Nc2ccc3c(c2)CCC3)c1,-10.3,-26.2,-1.1,69.3*,-9.4,6.4
Oc1ccc(Cl)cc1CNCc1ccc(Cl)nc1,-14.0,-14.9,39.6*,-2.9,.,11.8
SMILES,CHO parental Ca,OX1R antag-1,TAAR1 ag,OX1R antag-2,GPR7 antag,TAAR1 antag
CCn1nc(C)cc1-c1nnc(Sc2ncc([N+](=O)[O-])s2)n1C,23.7,8.4,9.5,52.2*,-1.4,16.3
CC(=O)n1cc([C@H]2C=C(C(=O)N3CCN(Cc4ccc5c(c4)OCO5)CC3)O[C@@H](OCc3ccc(CO)cc3)C2)c2ccccc21,-11.1,0.8,16.0,31.6,-8.3,66.8*
Cc1ccc(-n2c(SCC(=O)Nc3cccc(S(=O)(=O)NC4=NCCCCC4)c3)nc3ccccc3c2=O)cc1C,-13.1,-2.6,2.1,11.2,-4.5,-13.3
CCCN(CC1CC1)C(=S)NC(=O)c1cc(Br)ccc1Cl,.,.,3.0,.,.,-9.5
Nc1nc2c(C(=O)N3CCCC3)nnn2c2ccccc12,.,.,-1.0,.,.,-17.4
Cn1nc(C(=O)OCC(=O)NCc2ccc(Cl)cc2Cl)c2ccccc2c1=O,.,.,0.8,.,.,1.8
O=C(/C=C/c1ccc([N+](=O)[O-])cc1)OCC(=O)N1CCCCCC1,-4.9,-6.2,4.4,32.5,.,-13.2
COc1ccccc1N1CCN(C(=O)c2cc3ccccc3[nH]2)CC1,-12.0,-18.3,8.5,2.2,8.1,53.3*
COc1ccc(N(CC(=O)NCc2ccc(C)cc2)S(=O)(=O)c2ccccc2[N+](=O)[O-])c(OC)c1,-9.8,8.3,9.8,45.4,6.4,4.5
O=C(Nc1nccs1)c1ccc(-c2ccc(Cl)cc2)o1,-31.0,5.7,-2.0,49.4*,-10.4,-13.9
Cc1nn(CC(=O)Nc2nnc(CC(=O)N3CCCC3)s2)c(=O)c2ccccc12,-10.0,-15.5,0.1,8.1,17.6*,13.8
CCCS(=O)(=O)NC(=O)C1(C)CCN(C(=O)COc2ccc(Cl)cc2Cl)C1 (stereo unspecified),.,.,2.3,.,.,-12.4
Cc1ccc(NS(=O)(=O)c2ccc(NC(=O)c3ccc(Br)o3)cc2)c(C)c1,35.9*,39.4,11.9,19.2,10.6,42.1
CC1Cc2cc(-c3csc(NC(=O)Cc4cccs4)n3)ccc2N1S(C)(=O)=O (stereo unspecified),14.4,30.1,16.9,17.0,-2.8,61.2*
N#CC1c2ccccc2-c2ccccc2N1C(=O)c1ccccc1 (stereo unspecified),.,.,0.8,.,.,9.9
CCOC(=O)CCCCCC(=O)Nc1ccc2c(c1)C(=O)N([C@H](C)CO)C[C@@H](C)[C@@H](CN(C)S(=O)(=O)c1ccc(C)cc1)OCCCC[C@H](C)O2,.,.,1.5,.,.,-3.9
Cc1ccc(C(C)C)c(OCC(=O)Nc2ccc(N3CCOCC3)cc2N2CCOCC2)c1,.,.,-0.3,.,.,-2.5
CC(=O)Nc1ccc(Nc2ncnc(N)c2[N+](=O)[O-])cc1,-6.3,-10.7,22.2,36.7*,-12.7,-7.3
C[C@H](c1ccccc1)N1C[C@@H](COCc2ccccc2)Oc2cccc(N3CCCCC3)c2S1(=O)=O,.,.,5.1,.,.,0.4
COC(=O)c1ccc(OCC2c3cc(OC)c(OC)cc3CCN2C(=O)c2ccco2)cc1 (stereo unspecified),-8.3,-16.1,15.0,13.8,16.4,61.4*
C[C@@H]1C=CCCO[C@]12C(=O)N(Cc1ccc(F)cc1)c1ccccc12,.,.,-0.8,.,.,-12.0
O=C(NCc1ccccc1)[C@H]1CCCN1C(=O)[C@H]1CCCN1C(=O)c1ccccc1,.,.,2.9,.,.,-41.6
